Assay results: ChEMBL document CHEMBL3779801, “Discovery of the Selective CYP17A1 Lyase Inhibitor BMS-351 for the Treatment of Prostate Cancer” (ACS Med Chem Lett, 2016); call rule not given here
pIC50: −log10 of the molar value.

Tests used:
[1] = target: T1, Steroid 17-alpha-hydroxylase/17,20 lyase (Homo sapiens, UniProt P05093); assay: Inhibition of human CYP17A1 expressed in HEK293 cell microsomes using [3H]-pregnenolone as substrate incubated for 45 mins by scintillation proximity assay in presence of NADPH
T1 sequence (P05093 whole entry): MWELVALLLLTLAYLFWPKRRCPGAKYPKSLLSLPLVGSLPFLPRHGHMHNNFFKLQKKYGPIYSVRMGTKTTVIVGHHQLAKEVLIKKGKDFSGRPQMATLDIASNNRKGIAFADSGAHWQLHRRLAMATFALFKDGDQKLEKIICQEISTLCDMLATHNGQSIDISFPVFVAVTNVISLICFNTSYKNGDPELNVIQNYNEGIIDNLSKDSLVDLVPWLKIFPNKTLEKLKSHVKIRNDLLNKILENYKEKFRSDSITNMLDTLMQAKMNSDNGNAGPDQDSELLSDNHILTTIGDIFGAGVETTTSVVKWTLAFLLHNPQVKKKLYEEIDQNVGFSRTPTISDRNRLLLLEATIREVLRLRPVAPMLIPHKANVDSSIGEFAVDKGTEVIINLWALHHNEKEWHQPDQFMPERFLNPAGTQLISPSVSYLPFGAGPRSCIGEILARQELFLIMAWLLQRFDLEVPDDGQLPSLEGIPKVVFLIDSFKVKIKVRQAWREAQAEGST

[2] = target: T1, Steroid 17-alpha-hydroxylase/17,20 lyase; assay: Selectivity ratio of human CYP17A1 hydroxylase activity expressed in Escherichia coli using pregnenolone substrate to human CYP17A1 lyase activity expressed in HEK293 cell microsomes using [3H]-hydroxypregnenolone substrate
How it was run: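 Hydroxylase and lyase activities were run with different enzyme preparations, so the hydroxylase/lyase ratios are estimates.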

[3] = Metabolic stability in cynomolgus monkey liver microsomes assessed as parent compound remaining at 0.5 uM incubated for 10 mins; assay type: ADME, Macaca fascicularis; conditions: read-out: Stability
How it was run: (§1)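 Compound at 0.5 μM was incubated with human, mouse or cynomolgus liver microsomes for 10 min.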

[4] = Metabolic stability in human liver microsomes assessed as parent compound remaining at 0.5 uM incubated for 10 mins; assay type: ADME; conditions: read-out: Stability; how it was run: as §1
[5] = Metabolic stability in mouse liver microsomes assessed as parent compound remaining at 0.5 uM incubated for 10 mins; assay type: ADME; conditions: read-out: Stability; how it was run: as §1
Cytochrome P450 1A2 = target: T2, Cytochrome P450 1A2 (Homo sapiens, UniProt P05177); assay: Inhibition of CYP1A2 (unknown origin); assay type: ADME
T2 sequence (P05177 whole entry): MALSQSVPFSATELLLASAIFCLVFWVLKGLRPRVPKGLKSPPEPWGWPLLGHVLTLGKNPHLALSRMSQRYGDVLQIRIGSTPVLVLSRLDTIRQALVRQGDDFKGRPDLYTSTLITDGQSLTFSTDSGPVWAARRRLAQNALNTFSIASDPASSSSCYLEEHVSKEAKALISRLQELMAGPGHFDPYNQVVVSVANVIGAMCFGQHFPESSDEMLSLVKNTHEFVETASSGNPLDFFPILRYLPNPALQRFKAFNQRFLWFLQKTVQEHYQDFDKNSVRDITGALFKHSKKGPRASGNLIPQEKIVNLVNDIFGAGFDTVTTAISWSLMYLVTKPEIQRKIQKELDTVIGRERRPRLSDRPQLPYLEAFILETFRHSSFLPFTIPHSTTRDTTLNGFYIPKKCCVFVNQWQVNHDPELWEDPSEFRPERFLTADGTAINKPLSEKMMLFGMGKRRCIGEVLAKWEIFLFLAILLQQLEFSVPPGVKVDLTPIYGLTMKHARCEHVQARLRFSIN

[6] = target: T3, Cytochrome P450 11B1, mitochondrial (Homo sapiens, UniProt P15538); assay: Inhibition of CYP11B1 in human H295R cells using deoxycorticosterone as substrate incubated for 48 hrs by LC-MS method; assay type: ADME, cell-based
T3 sequence (P15538 whole entry): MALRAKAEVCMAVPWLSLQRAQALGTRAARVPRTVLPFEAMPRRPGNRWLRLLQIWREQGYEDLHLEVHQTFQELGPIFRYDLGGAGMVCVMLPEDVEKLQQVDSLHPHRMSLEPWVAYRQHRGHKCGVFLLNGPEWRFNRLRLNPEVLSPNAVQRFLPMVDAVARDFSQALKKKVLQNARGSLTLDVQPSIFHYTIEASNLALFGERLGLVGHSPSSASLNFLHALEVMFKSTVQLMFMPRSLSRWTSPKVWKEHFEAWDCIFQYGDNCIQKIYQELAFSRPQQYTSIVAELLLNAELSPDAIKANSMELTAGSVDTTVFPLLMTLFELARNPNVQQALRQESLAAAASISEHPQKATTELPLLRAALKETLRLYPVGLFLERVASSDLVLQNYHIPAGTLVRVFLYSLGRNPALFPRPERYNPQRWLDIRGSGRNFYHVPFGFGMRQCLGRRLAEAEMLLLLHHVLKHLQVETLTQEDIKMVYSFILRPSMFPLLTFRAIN

Cynomolgus monkey [7] = assay: Increase in progesterone level in one day castrated cynomolgus monkey at 42 mg/kg, po bid for 24 hrs by radiometric immunoassay; assay type: ADME, organism-based, Macaca fascicularis; conditions: in vivo
[8] = Inhibition of cynomolgus monkey CYP21A2 using hydroxy progesterone as substrate incubated for 120 mins by LC-MS method; set-up: species or system Macaca fascicularis
[9] = target: T4, Steroid 17-alpha-hydroxylase/17,20 lyase (Macaca fascicularis, UniProt Q2XVA1); assay: Inhibition of CYP17A1 in cynomolgus monkey adrenal microsomes using [3H]-pregnenolone as substrate incubated for 45 mins by scintillation proximity assay in presence of NADPH; set-up: species or system Adrenal gland
T4 sequence (Q2XVA1 whole entry): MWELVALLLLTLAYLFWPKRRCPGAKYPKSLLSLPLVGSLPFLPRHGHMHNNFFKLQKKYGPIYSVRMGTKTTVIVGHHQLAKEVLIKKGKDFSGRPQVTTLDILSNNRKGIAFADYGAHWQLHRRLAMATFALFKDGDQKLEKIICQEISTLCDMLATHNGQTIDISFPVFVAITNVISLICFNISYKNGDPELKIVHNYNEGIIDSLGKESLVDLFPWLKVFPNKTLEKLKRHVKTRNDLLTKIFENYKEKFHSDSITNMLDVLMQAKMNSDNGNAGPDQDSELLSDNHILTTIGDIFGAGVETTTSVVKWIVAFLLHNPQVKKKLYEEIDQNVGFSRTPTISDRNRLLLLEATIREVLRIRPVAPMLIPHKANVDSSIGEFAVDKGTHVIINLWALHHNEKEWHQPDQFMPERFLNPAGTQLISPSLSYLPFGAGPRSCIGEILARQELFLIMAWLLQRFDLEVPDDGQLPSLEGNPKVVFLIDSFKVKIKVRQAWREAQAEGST

[10] = target: T4, Steroid 17-alpha-hydroxylase/17,20 lyase; assay: In vivo inhibition of CYP17A1 in one day castrated cynomolgus monkey assessed as reduction in testosterone level in plasma at 42 mg/kg, po bid for 24 hrs by radiometric immunoassay; assay type: organism-based
[11] = target: T1, Steroid 17-alpha-hydroxylase/17,20 lyase; assay: Inhibition of CYP17A1 in human adrenal microsomes using [3H]-pregnenolone as substrate incubated for 90 mins by scintillation proximity assay in presence of NADPH; set-up: species or system Adrenal gland
[12] = Inhibition of cynomolgus monkey CYP11B1 using hydroxy progesterone as substrate incubated for 120 mins by LC-MS method; set-up: species or system Macaca fascicularis
[13] = Tmax in one day castrated cynomolgus monkey at 42 mg/kg, po bid; assay type: ADME, organism-based, Macaca fascicularis; conditions: male, in vivo
How it was run: (§2)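 Castrated cynomolgus monkeys were studied over one day with oral BID dosing at time 0 and 8 h. Plasma levels were sampled at set time points over 1–24 h and reported as average ± standard deviation in nM, n = 4.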

Cynomolgus monkey [14] = assay: Decrease in cortisol level in one day castrated cynomolgus monkey at 42 mg/kg, po bid for 24 hrs by radiometric immunoassay; assay type: ADME, organism-based, Macaca fascicularis; set-up: scale not given: the % may be the effect or the level left; conditions: in vivo
[15] = target: T4, Steroid 17-alpha-hydroxylase/17,20 lyase; assay: Inhibition of CYP17A1 in cynomolgus monkey using [3H]-pregnenolone as substrate incubated for 45 mins by scintillation proximity assay in presence of NADPH
[16] = Tmax in one day castrated cynomolgus monkey at 42 mg/kg, po bid measured after second dose administered at 8 hrs; assay type: ADME, organism-based, Macaca fascicularis; conditions: male, in vivo; how it was run: as §2

SMILES	pIC50 [1]	remaining at 10 min, 0.5 µM [3] [%]	remaining at 10 min, 0.5 µM [4] [%]	remaining at 10 min, 0.5 µM [5] [%]	pIC50 (Cytochrome P450 1A2)	other results
Cc1ccncc1-c1cccc2c1ncn2-c1cnccn1		83	98	59	6.74	Selectivity ratio [2]: 18
C[C@]12CC[C@H](O)CC1=CC[C@@H]1C2CC[C@]2(C)C(c3cccnc3)=CCC12 (some centres undefined)						pIC50 [6]: 6.06; Activity (Cynomolgus monkey [7]): 1247%; pIC50 [8]: 6.83; pIC50 [9]: 8.52; inhibition (INH) [10]: Active; pIC50 [11]: 7.68; pIC50 [12]: 5.61; Tmax [13]: 1 h; Activity (Cynomolgus monkey [14]): 80%; pIC50 [15]: 8.70; Tmax [16]: 9.5 h
Cc1ccncc1-c1cccc2c1cnn2-c1ccc(F)cc1	8.30		100	11	6.72	
Cc1ccncc1-c1cccc2c1ncn2-c1nccs1	8.10	42	92	16	7.12	Selectivity ratio [2]: 14
Cc1ccncc1-c1cccc2c1ncn2-c1cscn1	8.10	50	90	42	6.82	

Now from value to compound, other results behind:

pIC50 [1]	remaining at 10 min, 0.5 µM [3] [%]	remaining at 10 min, 0.5 µM [4] [%]	remaining at 10 min, 0.5 µM [5] [%]	pIC50 (Cytochrome P450 1A2)	SMILES	other results
8.22	100	96	33	7.03	Cc1ccncc1-c1cccc2c1ncn2-c1ccccn1	Selectivity ratio [2]: 8
8.30		62	12	7.15	Cc1ccncc1-c1cccc2c1cnn2-c1cscn1	
8.30	53	72	7	5.40	Cc1ccncc1-c1cccc2c1cnn2-c1cnccn1	
8.40		69	8	7.10	Cc1ccncc1-c1cccc2c1cnn2-c1nccs1	
8.52		89	17	6.57	Cc1ccncc1-c1cccc2c1cnn2-c1cccnn1	
8.40	39	78	4	6.92	Cc1ccncc1-c1cccc2c1cnn2-c1ccccc1	
8.70	19	95	8	6.85	Cc1ccncc1-c1cccc2c1cnn2-c1ccccn1	
